Test results from article PMC4756412 (Journal of pharmaceutical sciences, 2016).
Entries after “also recorded” stand apart in the source; their conditions may differ. Bridge positions count the residues as written; N and C are the ends. Peptide text beside a SMILES is read from it.

Legend:
[1] = test system: blood-brain barrier; conditions: completely reversed by 4 h following treatment; cited from earlier work
[2] = test system: MDCK-II cell monolayers; assay: Inhibition of junction resealing in MDCK cell monolayers; type: cell-based, canine; conditions: peptide 1.0 mM apical and basolateral, TEER, 5- and 6-h time points
[3] = test system: MDCK-II cell monolayers; assay: Direct junction modulation of intact MDCK cell monolayers; type: cell-based, canine; conditions: peptide 1.0 mM, Ca2+-sufficient buffer, 7- and 8-h time points
Summary of the method: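 MDCK-II cells were seeded at 75,000 cells/well on 0.4 μm polyester Transwell membranes and grown 5–8 days, with starting TEER of 280–320 ohm.cm². Monolayers were washed in HBSS (25 mM glucose, 2 mM CaCl₂, 0.75 mM MgSO₄, 10 mM HEPES), with no Ca²⁺-free step. They were then exposed apically and basolaterally to test compound (1.0 mM) or none, and TEER was read hourly for 6–8 h by voltohmmeter.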

[4] = Peptide stability in rat plasma; type: in vitro ADME; conditions: rat plasma (NaHeparin)
Summary of the method: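 Test compound in DMSO was spiked into heparinised rat plasma (final DMSO 0.6%) and shaken at 50 rpm at 37 °C for up to 8 or 72 h, about 2–3 half-lives. Samples were deproteinised with ACN:H₂O:EtOAc (6:1:1) and centrifuged at 17226 g. Remaining peptide was quantified by LC-MS/MS against a peptide internal standard, and half-life was calculated.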

[5] = test system: blood-brain barrier; assay: In-situ rat brain perfusion, 14C-mannitol brain delivery; type: in vivo, Sprague-Dawley rats; conditions: peptide 1.0 mM, 240-s perfusion, then 240-s 14C-mannitol
Summary of the method: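 Sprague-Dawley rats were anaesthetised i.p. with ketamine 100 mg/kg plus xylazine 5 mg/kg. Perfusion via a left common carotid cannula at 5.0 mL/min began right after cardiac puncture: 20-s saline, 240-s test compound (1.0 mM) or vehicle, 240-s ¹⁴C-mannitol, then 5-s saline wash. Perfusate was filter-sterilised and oxygenated (95% air/5% CO₂, 37 °C). Rectal temperature was held at 36.5 ± 0.5 °C.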

[6] = test system: blood-brain barrier; assay: MRI of Gd-DTPA brain deposition after i.v. peptide; type: in vivo, Balb/c mice
[7] = test system: blood-brain barrier; assay: NIRF imaging of IRdye800cw-PEG and R800 brain deposition; type: in vivo, mice; conditions: 0.01 mmol/kg peptide i.v., ex vivo brain-to-plasma fluorescence ratio
Summary of the method: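 Mice received test compound 0.010 mmol/kg or PBS i.v. After 5 min, IRDye 800CW PEG (~25 kDa, 0.01 μmol/kg) and R800 (P-gp substrate, 0.032 μmol/kg) were given i.v. Mice were killed by cardiac perfusion of 10% formaldehyde 20 min after treatment. Brains were imaged ex vivo by near-infrared scanner, and ROI fluorescence per unit tissue was divided by fluorescence per μL blood at the same time point.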

[8] = 0.01 mmol/kg i.v., AUC over 42 min, posterior, midbrain, anterior
[9] = 0.001, 0.0032, 0.01 mmol/kg i.v., 42-min session

| half-life [4] [h] | Compound | duration for which BBB modulation was observed [1] [h] | inhibition of junction resealing compared to HBSS [2] | lowering of TEER of intact monolayers compared to HBSS [3] | passage of 14C-mannitol into rat brain compared to vehicle [5] | Gd-DTPA enhancement after 1-h peptide pretreatment [6, 8] | Gd-DTPA enhancement after 2-h peptide pretreatment [6, 8] | maximum enhancement of Gd-DTPA compared to background at 0 time point ([6]; 0.010 mmol/kg i.v., posterior region, Gd-DTPA 0.4 mmol/kg, 42-min MRI session) | duration of BBB modulation (Gd-DTPA) ([6]; 0.01 mmol/kg i.v., various pretreatment times, MRI) [h] | AUC of Gd-DTPA deposition vs vehicle, anterior region [6, 9] | AUC of Gd-DTPA deposition vs vehicle, midbrain [6, 9] | AUC of Gd-DTPA deposition vs vehicle, posterior region [6, 9] | increase in brain delivery of Gd-DTPA ([6]; following peptide treatment) | brain deposition of IRdye800cw-PEG, 5-min pretreatment [7] |
| --- | --- | --- | --- | --- | --- | --- | --- | --- | --- | --- | --- | --- | --- | --- |
| – | Ac-CDTPPVC-NH2 (disulfide 1-7 (inferred); SMILES CC(=O)N[C@H]1CSSC[C@@H](C(N)=O)NC(=O)[C@H](C(C)C)NC(=O)[C@@H]2CCCN2C(=O)[C@@H]2CCCN2C(=O)[C@H]([C@@H](C)O)NC(=O)[C@H](CC(=O)O)NC1=O) [ADTC5] | 2 | – | – | – | – | – | – | – | – | – | – | – | – |
| 2.4 | CC(=O)N[C@@H](CO)C(=O)N[C@@H](Cc1c[nH]cn1)C(=O)N[C@@H](C)C(=O)N[C@H](C(=O)N[C@@H](C)C(=O)N[C@@H](CO)C(N)=O)C(C)C [HAV4] (Ac-SHAVAS-NH2) | – | significantly inhibited the resealing; also recorded: inhibited the junction resealing | lowered the TEER values significantly | significantly enhanced | did not produce any Gd-DTPA enhancement | did not produce any Gd-DTPA enhancement | up to fivefold | < 1 | significantly higher than those of the vehicle group at all peptide doses examined | only treatment with 0.01 mmol/kg showed significant enhancement compared to vehicle | significantly higher than those of the vehicle group at all peptide doses examined | 3-4 fold | higher than in saline-treated controls |
